Laboratory results as given in ChEMBL document CHEMBL1142153, “Pharmacokinetics and disposition of CS-023 (RO4908463), a novel parenteral carbapenem, in animals” (Antimicrob Agents Chemother, 2007).

What was measured:
[1] = test system: Rattus norvegicus; experiment: Urinary excretion in rat assessed as radioactivity at 10 mg/kg, iv after 24 h; format: ADME, organism-based, Urine; design: dose 10 mg/kg, route intravenous; conditions: in vivo
Method in brief: (§1)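 Rats were dosed i.v. via the tail vein with [14C]CS-023 at 10 mg/kg (4.58 MBq/kg) in saline, then kept in individual metabolic cages for separate urine and feces collection over 7 days. Samples up to 24 h were collected at around 4°C into 0.5 M MOPS pH 6.0, and feces were homogenized. Radioactivity was measured by liquid scintillation counting. Parent drug and metabolite were apportioned by silica TLC (3% NaCl:acetonitrile 2:1) with imaging-plate analysis. n=4.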

[2] = test system: Rattus norvegicus; experiment: Fecal excretion in rat assessed as radioactivity at 10 mg/kg, iv after 24 h; format: ADME, organism-based; design: dose 10 mg/kg, route intravenous; conditions: in vivo; method in brief: as §1
[3] = Protein binding in rat serum at 20 ug/ml; format: ADME, cell-free; conditions: read-out: PPB (converted)
Method in brief: (§2)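 Serum was spiked with CS-023 in water to a final 20 or 100 µg/ml and incubated for 5 min at 37°C. It was then ultrafiltered by centrifugation at 2,000 x g for 10 min at room temperature. Drug in serum before filtration (Ct) and in the filtrate (Cf) was measured by HPLC-UV. Bound % = (Ct − Cf)/Ct × 100; n=4.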

[4] = Protein binding in rat serum at 100 ug/ml; format: ADME, cell-free; conditions: read-out: PPB (converted); method in brief: as §2
[5] = Protein binding in dog serum at 20 ug/ml; format: ADME, cell-free, Canis lupus familiaris; conditions: read-out: PPB; method in brief: as §2
[6] = Protein binding in dog serum at 100 ug/ml; format: ADME, cell-free, Canis lupus familiaris; conditions: read-out: PPB (converted); method in brief: as §2
[7] = Half life in rat at 10 mg/kg, iv; format: ADME, organism-based; design: dose 10 mg/kg, route intravenous; conditions: in vivo
Method in brief: (§3)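 Rats received CS-023 in saline by tail-vein bolus at 10, 25 or 50 mg/kg; jugular blood was drawn serially. Plasma mixed with an equal volume of 500 mM MOPS pH 6.0 containing internal standard, then HPLC with UV at 304 nm (linear 1–500 µg/ml). Log-linear terminal kel gave t1/2; AUC by trapezoidal rule + Clast/kel; CL = dose/AUC0-inf. n=3.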

[8] = Half life in rat at 25 mg/kg, iv; format: ADME, organism-based; design: dose 25 mg/kg, route intravenous; conditions: in vivo; method in brief: as §3
[9] = Half life in rat at 50 mg/kg, iv; format: ADME, organism-based; design: dose 50 mg/kg, route intravenous; conditions: in vivo; method in brief: as §3
[10] = Half life in dog at 5 mg/kg, iv; format: ADME, organism-based, Canis lupus familiaris; design: dose 5 mg/kg, route intravenous; conditions: in vivo
Method in brief: (§4)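 Single i.v. bolus of CS-023 in saline into the foreleg saphenous vein of dogs at 5, 10 or 25 mg/kg; serial blood from the same vein. Plasma separated at 4°C, mixed 1:1 with 500 mM MOPS pH 6.0 containing internal standard, and analysed by two-column HPLC with UV at 304 nm; linear 1–500 µg/ml. kel from log-linear terminal slope, t1/2 = 0.693/kel; AUC by trapezoids plus Clast/kel; CL = dose/AUC; Vss = CL × MRT. n=3.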

[11] = Half life in dog at 10 mg/kg, iv; format: ADME, organism-based, Canis lupus familiaris; design: dose 10 mg/kg, route intravenous; conditions: in vivo; method in brief: as §4
[12] = Half life in dog at 25 mg/kg, iv; format: ADME, organism-based, Canis lupus familiaris; design: dose 25 mg/kg, route intravenous; conditions: in vivo; method in brief: as §4
[13] = AUC (0-inf) in rat at 10 mg/kg, iv; format: ADME, organism-based; design: dose 10 mg/kg, route intravenous, time infinity; conditions: plasma; method in brief: as §3
[14] = AUC (0-inf) in rat at 25 mg/kg, iv; format: ADME, organism-based; design: time infinity, dose 25 mg/kg, route intravenous; conditions: plasma; method in brief: as §3
[15] = AUC (0-inf) in rat at 50 mg/kg, iv; format: ADME, organism-based; design: time infinity, dose 50 mg/kg, route intravenous; conditions: plasma; method in brief: as §3
[16] = AUC (0-inf) in dog at 5 mg/kg, iv; format: ADME, organism-based, Canis lupus familiaris; design: time infinity, dose 5 mg/kg, route intravenous; conditions: plasma; method in brief: as §4
[17] = AUC (0-inf) in dog at 10 mg/kg, iv; format: ADME, organism-based, Canis lupus familiaris; design: dose 10 mg/kg, route intravenous, time infinity; conditions: plasma; method in brief: as §4
[18] = AUC (0-inf) in dog at 25 mg/kg, iv; format: ADME, organism-based, Canis lupus familiaris; design: time infinity, dose 25 mg/kg, route intravenous; conditions: plasma; method in brief: as §4
[19] = Clearance in rat at 10 mg/kg, iv; format: ADME, organism-based; design: dose 10 mg/kg, route intravenous; conditions: in vivo; method in brief: as §3
[20] = Clearance in rat at 25 mg/kg, iv; format: ADME, organism-based; design: dose 25 mg/kg, route intravenous; conditions: in vivo; method in brief: as §3
[21] = Clearance in rat at 50 mg/kg, iv; format: ADME, organism-based; design: dose 50 mg/kg, route intravenous; conditions: in vivo; method in brief: as §3
[22] = Clearance in dog at 5 mg/kg, iv; format: ADME, organism-based, Canis lupus familiaris; design: dose 5 mg/kg, route intravenous; conditions: in vivo; method in brief: as §4
[23] = Clearance in dog at 10 mg/kg, iv; format: ADME, organism-based, Canis lupus familiaris; design: dose 10 mg/kg, route intravenous; conditions: in vivo; method in brief: as §4
[24] = Clearance in dog at 25 mg/kg, iv; format: ADME, organism-based, Canis lupus familiaris; design: dose 25 mg/kg, route intravenous; conditions: in vivo; method in brief: as §4
[25] = Volume of distribution at steady state in rat at 10 mg/kg, iv; format: ADME, organism-based; design: dose 10 mg/kg, route intravenous; conditions: in vivo, read-out: Vss
Method in brief: (§5)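 Rats dosed once by tail-vein bolus of CS-023 in saline; blood drawn serially from the jugular vein and plasma separated at 4°C. Plasma mixed 1:1 with 500 mM MOPS pH 6.0 containing p-acetamidophenol internal standard and assayed by HPLC with UV at 304 nm (linear 1 to 500 µg/ml). Vss = CL (dose/AUC0-∞) × mean residence time.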

[26] = Volume of distribution at steady state in rat at 25 mg/kg, iv; format: ADME, organism-based; design: dose 25 mg/kg, route intravenous; conditions: in vivo, read-out: Vss; method in brief: as §5
[27] = Volume of distribution at steady state in rat at 50 mg/kg, iv; format: ADME, organism-based; design: dose 50 mg/kg, route intravenous; conditions: in vivo, read-out: Vss; method in brief: as §5
[28] = Volume of distribution at steady state in dog at 5 mg/kg, iv; format: ADME, organism-based, Canis lupus familiaris; design: dose 5 mg/kg, route intravenous; conditions: in vivo, read-out: Vss; method in brief: as §4
[29] = Volume of distribution at steady state in dog at 10 mg/kg, iv; format: ADME, organism-based, Canis lupus familiaris; design: dose 10 mg/kg, route intravenous; conditions: in vivo, read-out: Vss; method in brief: as §4
[30] = Volume of distribution at steady state in dog at 25 mg/kg, iv; format: ADME, organism-based, Canis lupus familiaris; design: dose 25 mg/kg, route intravenous; conditions: in vivo, read-out: Vss; method in brief: as §4
[31] = test system: Macaca fascicularis; experiment: Half life in monkey at 5 mg/kg, iv; conditions: cynomolgus monkey, in vivo
[32] = test system: Macaca fascicularis; experiment: Clearance in monkey at 5 mg/kg, iv; conditions: cynomolgus monkey, in vivo
[33] = test system: Macaca fascicularis; experiment: Half life in monkey at 10 mg/kg, iv; conditions: cynomolgus monkey, in vivo
[34] = test system: Macaca fascicularis; experiment: Half life in monkey at 25 mg/kg, iv; conditions: cynomolgus monkey, in vivo
[35] = test system: Macaca fascicularis; experiment: Clearance in monkey at 10 mg/kg, iv; conditions: cynomolgus monkey, in vivo
[36] = test system: Macaca fascicularis; experiment: Clearance in monkey at 25 mg/kg, iv; conditions: cynomolgus monkey, in vivo
[37] = test system: Macaca fascicularis; experiment: AUC (0-inf) in monkey at 5 mg/kg, iv; conditions: cynomolgus monkey, plasma
[38] = test system: Macaca fascicularis; experiment: AUC (0-inf) in monkey at 10 mg/kg, iv; conditions: cynomolgus monkey, plasma
[39] = test system: Macaca fascicularis; experiment: AUC (0-inf) in monkey at 25 mg/kg, iv; conditions: cynomolgus monkey, plasma
[40] = species: Macaca fascicularis; experiment: Protein binding in monkey serum at 20 ug/ml; conditions: cynomolgus monkey, read-out: PPB (converted)
[41] = species: Macaca fascicularis; experiment: Protein binding in monkey serum at 100 ug/ml; conditions: cynomolgus monkey, read-out: PPB (converted)
[42] = test system: Macaca fascicularis; experiment: Volume of distribution at steady state in monkey at 5 mg/kg, iv; conditions: cynomolgus monkey, in vivo, read-out: Vss
[43] = test system: Macaca fascicularis; experiment: Volume of distribution at steady state in monkey at 25 mg/kg, iv; conditions: cynomolgus monkey, in vivo, read-out: Vss
[44] = test system: Macaca fascicularis; experiment: Volume of distribution at steady state in monkey at 10 mg/kg, iv; conditions: cynomolgus monkey, in vivo, read-out: Vss

SMILES: C[C@@H](O)[C@H]1C(=O)N2C(C(=O)O)=C(S[C@H]3C[C@@H](C(=O)N4CC[C@H](NC(=O)CNC(=N)N)C4)N(C)C3)[C@H](C)[C@H]12 [TOMOPENEM]
- Activity [1]: 29.6%
- Activity [2]: 3.1%
- fraction unbound at 20 ug/ml [3]: 0.95
- fraction unbound at 100 ug/ml [4]: 0.941
- fraction unbound at 20 ug/ml [5]: 0.91
- fraction unbound at 100 ug/ml [6]: 0.946
- half-life [7]: 9.6 min
- half-life [8]: 11.4 min
- half-life [9]: 12 min
- half-life [10]: 45 min
- half-life [11]: 45 min
- half-life [12]: 52.8 min
- AUC(0-inf) [13]: 10200 ng·h/mL
- AUC(0-inf) [14]: 28400 ng·h/mL
- AUC(0-inf) [15]: 55000 ng·h/mL
- AUC(0-inf) [16]: 18800 ng·h/mL
- AUC(0-inf) [17]: 39900 ng·h/mL
- AUC(0-inf) [18]: 129000 ng·h/mL
- clearance [19]: 16.9 mL/min/kg
- clearance [20]: 15.1 mL/min/kg
- clearance [21]: 15.2 mL/min/kg
- clearance [22]: 4.44 mL/min/kg
- clearance [23]: 4.19 mL/min/kg
- clearance [24]: 3.26 mL/min/kg
- Vd [25]: 0.199 L/kg
- Vd [26]: 0.218 L/kg
- Vd [27]: 0.22 L/kg
- Vd [28]: 0.269 L/kg
- Vd [29]: 0.259 L/kg
- Vd [30]: 0.228 L/kg
- half-life [31]: 79.2 min
- clearance [32]: 1.76 mL/min/kg
- half-life [33]: 83.4 min
- half-life [34]: 86.4 min
- clearance [35]: 1.62 mL/min/kg
- clearance [36]: 1.73 mL/min/kg
- AUC(0-inf) [37]: 48600 ng·h/mL
- AUC(0-inf) [38]: 104000 ng·h/mL
- AUC(0-inf) [39]: 244000 ng·h/mL
- fraction unbound at 20 ug/ml [40]: 0.844
- fraction unbound at 100 ug/ml [41]: 0.849
- Vd [42]: 0.176 L/kg
- Vd [43]: 0.184 L/kg
- Vd [44]: 0.172 L/kg
